What was measured:
Rattus norvegicus [1] = test: Compound was tested for anticonvulsant activity after Oral Administration into Rats by using MES screen test after 0.25h,dose 30 mg/kg; No activity was demonstarted; assay type: functional, organism-based; parameters: dose 30 mg/kg
Outline: (§1)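 Rats received the compound orally. […] Rats were tested in the MES screen at 0.25, 0.5, 1, 2 and 4 h. Each value is the number of rats protected out of 4. The test followed NINDS procedures.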

Rattus norvegicus [2] = test: Compound was tested for anticonvulsant activity after Oral Administration into Rats by using MES screen test after 1h,dose 30 mg/kg; number of rats out of four which were protected; assay type: functional; outline: as §1
Mus musculus [3] = test: Compound was tested for toxicity after intraperitoneal injection into mice by using toxicity screen test after 4 hr; assay type: organism-based; settings: in vivo, ip
Outline: (§2)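 Mice injected intraperitoneally at 30, 100 and 300 mg/kg and examined 0.5 and 4 h afterwards. Each entry is the minimum dose giving activity (MES protection, scPTZ protection, or rotorod failure for neurotoxicity) in half or more of the mice. Activity is called absent if nothing occurs at 300 mg/kg.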

Rattus norvegicus [4] = test: Compound was tested for anticonvulsant activity after Oral Administration into Rats by using MES screen test after 0.5h,dose 30 mg/kg; number of rats out of four which were protected; assay type: functional; outline: as §1
Rattus norvegicus [5] = test: Compound was tested for anticonvulsant activity after Oral Administration into Rats by using MES screen test after 4h,dose 30 mg/kg; number of rats out of four which were protected; assay type: functional; outline: as §1
Mus musculus [6] = test: Toxicity after intraperitoneal injection into mice by using toxicity screen test after 0.5 hr; assay type: organism-based; settings: in vivo, ip; outline: as §2
Mus musculus [7] = test: Anticonvulsant activity after intraperitoneal injection into mice measured in a maximal electroshock scree (MES) screen; assay type: functional
Rattus norvegicus [8] = test: Compound was tested for anticonvulsant activity after Oral Administration into rat by using MES screen test after 2 hr; assay type: functional
Outline: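 Rats dosed orally, typically at 50 mg/kg first, then mostly 12.5 mg/kg (some compounds at 30 mg/kg), and tested by maximal electroshock. Four rats per compound, scored at 0.25, 0.5, 1, 2 and 4 h as the number of rats protected out of 4.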

Mus musculus [9] = test: Anticonvulsant activity after intraperitoneal injection into mice by using MES screen test after 0.5 hr; assay type: functional
Mus musculus [10] = test: Anticonvulsant activity after intraperitoneal injection into mice by using scPTZ screen after 0.5 hr; assay type: functional
Mus musculus [11] = test: Anticonvulsant activity after intraperitoneal injection into mice by using scPTZ screen test after 4 hr; assay type: functional
Rattus norvegicus [12] = test: Compound was tested for anticonvulsant activity after Oral Administration into Rats by using MES screen test after 2h,dose 30 mg/kg; number of rats out of four which were protected; assay type: functional; outline: as §1
Rattus norvegicus [13] = test: Compound was tested for anticonvulsant activity after Oral Administration into Rats by using MES screen test after 0.25h,dose 30 mg/kg; number of rats out of four which were protected; assay type: functional; outline: as §1
[14] = Compound was tested for toxicity after oral administration in rat by using neurotoxicity screen test after 0.25-24 hr; assay type: organism-based; settings: in vivo
Outline: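 Rat neurotoxicity after oral dosing, observed at 0.25, 0.5, 1, 2, 4, 6, 8 and 24 h (8 h omitted for one compound).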

[15] = Compound was tested for toxicity after intraperitoneal injection into mice by using neurotoxicity screen test after 2 hr; assay type: organism-based; settings: mouse, in vivo, ip
Outline: (§3)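 Quantitative intraperitoneal mouse testing in the MES, scPTZ or rotorod neurotoxicity screens at the peak time given for each compound (0.25–2 h). ED50 or TD50 reported in mg/kg with 95% CI and slope (SE).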

Rattus norvegicus [16] = test: Compound was tested for anticonvulsant activity after Oral Administration into Rats by using MES screen test after 1h,dose 12.5 mg/kg; number of rats out of four which were protected; assay type: functional; outline: as §1
Rattus norvegicus [17] = test: Compound was tested for anticonvulsant activity after Oral Administration into Rats by using MES screen test after 2h,dose 12.5 mg/kg; number of rats out of four which were protected; assay type: functional; outline: as §1
Rattus norvegicus [18] = test: Anticonvulsant activity after oral administration into rats; assay type: functional; parameters: concentration or dose not given beside the values
Rattus norvegicus [19] = test: Compound was tested for anticonvulsant activity after Oral Administration into Rats by using MES screen test after 4h,dose 12.5 mg/kg; No activity was demonstarted; assay type: functional, organism-based; parameters: dose 12.5 mg/kg; outline: as §1
Rattus norvegicus [20] = test: Compound was tested for anticonvulsant activity after Oral Administration into Rats by using MES screen test after 0.25h,dose 12.5 mg/kg; No activity was demonstarted; assay type: functional, organism-based; parameters: dose 12.5 mg/kg; outline: as §1
Mus musculus [21] = test: Compound was tested for anticonvulsant activity after intraperitoneal injection into mice by using MES screen test after 0.5 hr; assay type: functional; settings: ip; outline: as §2
Mus musculus [22] = test: Compound was tested for anticonvulsant activity after intraperitoneal injection into mice by using scPTZ screen test after 0.5 hr; assay type: functional; settings: ip; outline: as §2
[23] = Compound was tested for toxicity after intraperitoneal injection into mice by using neurotoxicity screen test after 1 hr; assay type: organism-based; settings: mouse, in vivo, ip; outline: as §3
Rattus norvegicus [24] = test: Compound was tested for anticonvulsant activity after Oral Administration into Rats by using MES screen test after 0.25h,dose 12.5 mg/kg; number of rats out of four which were protected; assay type: functional; outline: as §1
[25] = Protection index = TD50/ED50 (MES); settings: mouse, in vivo; read-out: PI
Rattus norvegicus [26] = test: Compound was tested for anticonvulsant activity after Oral Administration into Rats by using MES screen test after 4h,dose 12.5 mg/kg; number of rats out of four which were protected; assay type: functional; outline: as §1
Rattus norvegicus [27] = test: Compound was tested for anticonvulsant activity after Oral Administration into Rats by using MES screen test after 1h,dose 50 mg/kg; number of rats out of four which were protected; assay type: functional; outline: as §1
Rattus norvegicus [28] = test: Compound was tested for anticonvulsant activity after Oral Administration into Rats by using MES screen test after 0.5h,dose 50 mg/kg; number of rats out of four which were protected; assay type: functional; outline: as §1
Rattus norvegicus [29] = test: Compound was tested for anticonvulsant activity after Oral Administration into Rats by using MES screen test after 2h,dose 50 mg/kg; number of rats out of four which were protected; assay type: functional; outline: as §1
Rattus norvegicus [30] = test: Compound was tested for anticonvulsant activity after Oral Administration into Rats by using MES screen test after 0.25h,dose 50 mg/kg; number of rats out of four which were protected; assay type: functional; outline: as §1
Rattus norvegicus [31] = test: Compound was tested for anticonvulsant activity after Oral Administration into Rats by using MES screen test after 4h,dose 50 mg/kg; number of rats out of four which were protected; assay type: functional; outline: as §1
Rattus norvegicus [32] = test: Compound was tested for anticonvulsant activity after Oral Administration into Rats by using MES screen test after 1h,dose 12.5 mg/kg; No activity was demonstarted; assay type: functional, organism-based; parameters: dose 12.5 mg/kg; outline: as §1
Rattus norvegicus [33] = test: Compound was tested for anticonvulsant activity after Oral Administration into Rats by using MES screen test after 0.5h,dose 12.5 mg/kg; No activity was demonstarted; assay type: functional, organism-based; parameters: dose 12.5 mg/kg; outline: as §1
Rattus norvegicus [34] = test: Compound was tested for anticonvulsant activity after Oral Administration into Rats by using MES screen test after 2h,dose 12.5 mg/kg; No activity was demonstarted; assay type: functional, organism-based; parameters: dose 12.5 mg/kg; outline: as §1

Compound	Activity (Rattus norvegicus [2])	Dose (Mus musculus [3]) [mg/kg]	Activity (Rattus norvegicus [4])	Activity (Rattus norvegicus [5])	Dose (Mus musculus [6]) [mg/kg]	Dose (Mus musculus [7]) [mg/kg]	ED50 (Rattus norvegicus [8]) [mg/kg]	Dose (Mus musculus [9]) [mg/kg]	Dose (Mus musculus [10]) [mg/kg]	Dose (Mus musculus [11]) [mg/kg]	Activity (Rattus norvegicus [12])	Activity (Rattus norvegicus [13])	Activity (Rattus norvegicus [17])	Activity (Rattus norvegicus [19])	Activity (Rattus norvegicus [20])	also measured
CC/C(=N/NC(N)=O)c1ccc(Sc2ccccc2)cc1	4	100	3	4	100	30	18.6	30	100	100	3	–	–	–	–	Activity (Rattus norvegicus [1]): No activity
Cc1cccc(C)c1Oc1ccc(/C=N/NC(N)=O)cc1	4	300	4	4	300	100	–	30	30	100	4	1	–	–	–	–
CC/C(=N/NC(N)=O)c1ccc(Oc2ccc(Cl)cc2)cc1	4	100	1	4	300	–	2.89	30	300	–	4	–	–	–	–	Activity (Rattus norvegicus [1]): No activity; TD50 [14]: > 500 mg/kg; TD50 at 2 h [15]: < 100 mg/kg
Cc1cc(C)cc(Oc2ccc(/C=N/NC(N)=O)cc2)c1	–	–	–	–	–	300	–	30	300	–	–	–	2	No activity	No activity	Activity (Rattus norvegicus [16]): 3; Activity (Rattus norvegicus [18]): 4
NC(=O)N/N=C\c1ccc(OS(=O)(=O)c2ccccc2)cc1	–	300	–	–	300	30	–	30	30	–	–	–	4	–	–	Activity (Rattus norvegicus [16]): 2; ED50 (Mus musculus [21]): 25.3 mg/kg; ED50 (Mus musculus [22]): > 100 mg/kg; TD50 at 1 h [23]: 113 mg/kg; Activity (Rattus norvegicus [24]): 1; selectivity ratio [25]: 4.47; Activity (Rattus norvegicus [18]): 2; Activity (Rattus norvegicus [26]): 3
C/C(=N/NC(N)=O)c1ccccc1Oc1ccc(F)cc1	3	–	1	2	–	–	43.4	–	–	–	3	1	–	–	–	–
NC(=O)N/N=C/c1ccc(Oc2ccccc2F)cc1	–	–	–	–	–	300	–	100	300	–	–	–	–	–	–	ED50 (Mus musculus [21]): 20.7 mg/kg; Activity (Rattus norvegicus [27]): 4; ED50 (Mus musculus [22]): > 220 mg/kg; Activity (Rattus norvegicus [28]): 4; Activity (Rattus norvegicus [29]): 4; Activity (Rattus norvegicus [30]): 2; Activity (Rattus norvegicus [31]): 4; TD50 at 2 h [15]: 170 mg/kg
N=C(N)N/N=C/c1ccc(Sc2ccc(F)cc2)cc1	–	100	–	–	100	–	–	300	30	30	–	–	1	No activity	No activity	Activity (Rattus norvegicus [32]): No activity; Activity (Rattus norvegicus [33]): No activity
C/C(=N/NC(N)=O)c1ccc(Sc2ccc(F)cc2)cc1	4	300	4	4	300	30	9.11	100	–	300	4	3	–	–	–	–
CC/C(=N/NC(N)=O)c1ccccc1Oc1ccc(F)cc1	–	300	–	–	–	–	–	–	–	–	–	–	–	No activity	No activity	Activity (Rattus norvegicus [34]): No activity; Activity (Rattus norvegicus [32]): No activity; Activity (Rattus norvegicus [33]): No activity

Reference: ChEMBL document CHEMBL1129428 (J Med Chem, 1996)
